From ChEMBL document CHEMBL4118234, “Synthesis and biological evaluation of irreversible EGFR tyrosine kinase inhibitors containing pyrido[3,4-d]pyrimidine scaffold” (Bioorg Med Chem, 2018)

Experiments:
[1] = Solubility of the compound; format: physicochemical
HCC827 [2] = assay: Antiproliferative activity against human HCC827 cells harboring EGFR E746 to A750 deletion mutant after 72 hrs by MTT assay; format: functional, cell-based; settings: HCC827, 72 h
Outline: (§1)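 Cells were kept in RPMI-1640 with 10% heat-inactivated FBS, plus 1% of 100 mM sodium pyruvate for HCC827, at 37 °C and 5% CO2. They were seeded at 3000-5000 per well and pre-incubated 24 h. Final compound concentrations were 0.33, 1, 33, 100, 333, 1000, 3333, 10000 nM for 72 h. MTT was added for 4 h, formazan dissolved in DMSO, and OD read at 490 nm. Inhibition ratios were taken against control culture, and IC50 calculated from them. At least three experiments were run in triplicate.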

HCC827 [3] = assay: Antiproliferative activity against human HCC827 cells harboring EGFR E746 to A750 deletion mutant at 10 uM after 72 hrs by MTT assay relative to control; format: functional; outline: as §1
[4] = biological target: Epidermal growth factor receptor (Homo sapiens, UniProt P00533, L858R); assay: Inhibition of EGFR L858R mutant (unknown origin) using Poly(Glu,Tyr) as substrate after 40 mins by Kinase-Glo luminescence assay
[5] = biological target: Epidermal growth factor receptor (Homo sapiens, UniProt P00533, C797S/L858R/T790M); assay: Inhibition of EGFR L858R/T790M/C797S triple mutant (unknown origin) using Poly(Glu,Tyr) as substrate after 40 mins by Kinase-Glo luminescence assay
[6] = biological target: Epidermal growth factor receptor (Homo sapiens, UniProt P00533); assay: Inhibition of wild type EGFR (unknown origin) using Poly(Glu,Tyr) as substrate after 40 mins by Kinase-Glo luminescence assay
A549 = assay: Cytotoxicity against human A549 cells harboring wild type EGFR assessed as reduction in cell viability after 72 hrs by MTT assay; format: cell-based; settings: A549, 72 h; outline: as §1
NCI-H1975 [7] = assay: Antiproliferative activity against human NCI-H1975 cells harboring EGFR L858R/T790M double mutant after 72 hrs by MTT assay; format: functional, cell-based; settings: NCI-H1975, 72 h; outline: as §1
[8] = biological target: Epidermal growth factor receptor (Homo sapiens, UniProt P00533, L858R/T790M); assay: Inhibition of EGFR L858R/T790M double mutant (unknown origin) using Poly(Glu,Tyr) as substrate after 40 mins by Kinase-Glo luminescence assay
[9] = system: Epidermal growth factor receptor (Homo sapiens), P00533 [L858R,T790M,C797S]; assay: Inhibition of EGFR L858R/T790M/C797S triple mutant (unknown origin) at 500 nM using Poly(Glu,Tyr) as substrate after 40 mins by Kinase-Glo luminescence assay relative to control
Outline: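 The reaction ran 40 min at 30 °C in 40 mM Tris pH 7.4, 10 mM MgCl2, 0.1 mg/mL BSA, 1 mM DTT, 10 µM ATP, 25 ng kinase, and 0.2 mg/mL poly(Glu,Tyr); final DMSO was 1%. Remaining ATP was read by Kinase-Glo Plus luminescence. Inhibition was scored relative to no-compound and no-enzyme signals. At least two experiments were run.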

HCC827 [10] = assay: Induction of apoptosis in human HCC827 cells harboring EGFR E746 to A750 deletion mutant assessed as late apoptotic cells at 3 uM after 24 hrs by Annexin V-FITC/propidium iodide staining based flow cytometry (reference value: 23.66 to 27.14%); format: functional
HCC827 [11] = assay: Induction of apoptosis in human HCC827 cells harboring EGFR E746 to A750 deletion mutant assessed as early apoptotic cells at 3 uM after 24 hrs by Annexin V-FITC/propidium iodide staining based flow cytometry (reference value: 1.34 to 1.67%); format: functional
NCI-H1975 [12] = assay: Antiproliferative activity against human NCI-H1975 cells harboring EGFR L858R/T790M double mutant at 10 uM after 72 hrs by MTT assay relative to control; format: functional; outline: as §1

Epidermal growth factor receptor (Homo sapiens, UniProt P00533, L858R/T790M), sequence (P00533 25-1210 T790M/L858R limits assumed): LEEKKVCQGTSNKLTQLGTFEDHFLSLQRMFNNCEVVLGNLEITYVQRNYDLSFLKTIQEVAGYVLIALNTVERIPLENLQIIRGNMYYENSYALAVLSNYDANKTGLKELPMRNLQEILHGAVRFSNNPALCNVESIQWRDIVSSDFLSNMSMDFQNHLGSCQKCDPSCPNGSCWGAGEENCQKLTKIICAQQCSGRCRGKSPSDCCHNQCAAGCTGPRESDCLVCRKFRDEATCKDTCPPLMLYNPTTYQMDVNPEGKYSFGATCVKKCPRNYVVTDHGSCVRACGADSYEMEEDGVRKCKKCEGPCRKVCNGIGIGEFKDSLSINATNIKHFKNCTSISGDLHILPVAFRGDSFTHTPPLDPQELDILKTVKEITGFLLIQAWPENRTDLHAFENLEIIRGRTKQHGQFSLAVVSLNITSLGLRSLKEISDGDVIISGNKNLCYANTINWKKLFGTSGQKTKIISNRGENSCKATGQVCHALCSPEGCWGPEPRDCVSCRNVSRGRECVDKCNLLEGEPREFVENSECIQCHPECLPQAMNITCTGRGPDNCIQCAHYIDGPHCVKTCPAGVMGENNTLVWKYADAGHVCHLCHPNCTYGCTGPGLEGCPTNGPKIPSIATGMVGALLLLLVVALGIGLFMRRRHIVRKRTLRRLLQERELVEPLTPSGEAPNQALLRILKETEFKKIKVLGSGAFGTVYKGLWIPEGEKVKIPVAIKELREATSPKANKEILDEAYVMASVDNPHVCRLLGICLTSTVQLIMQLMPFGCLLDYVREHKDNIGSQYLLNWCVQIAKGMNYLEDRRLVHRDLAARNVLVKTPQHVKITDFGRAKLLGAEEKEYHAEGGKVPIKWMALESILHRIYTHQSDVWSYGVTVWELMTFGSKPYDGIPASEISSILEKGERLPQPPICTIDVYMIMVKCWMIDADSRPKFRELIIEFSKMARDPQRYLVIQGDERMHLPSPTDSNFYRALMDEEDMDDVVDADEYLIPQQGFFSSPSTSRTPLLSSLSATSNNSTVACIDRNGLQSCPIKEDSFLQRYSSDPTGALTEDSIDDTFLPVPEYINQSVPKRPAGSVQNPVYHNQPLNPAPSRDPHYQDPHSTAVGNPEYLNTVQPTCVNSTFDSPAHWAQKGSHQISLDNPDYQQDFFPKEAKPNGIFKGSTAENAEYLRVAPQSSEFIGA
Epidermal growth factor receptor (Homo sapiens), P00533 [L858R,T790M,C797S], sequence (P00533 whole entry T790M/C797S/L858R): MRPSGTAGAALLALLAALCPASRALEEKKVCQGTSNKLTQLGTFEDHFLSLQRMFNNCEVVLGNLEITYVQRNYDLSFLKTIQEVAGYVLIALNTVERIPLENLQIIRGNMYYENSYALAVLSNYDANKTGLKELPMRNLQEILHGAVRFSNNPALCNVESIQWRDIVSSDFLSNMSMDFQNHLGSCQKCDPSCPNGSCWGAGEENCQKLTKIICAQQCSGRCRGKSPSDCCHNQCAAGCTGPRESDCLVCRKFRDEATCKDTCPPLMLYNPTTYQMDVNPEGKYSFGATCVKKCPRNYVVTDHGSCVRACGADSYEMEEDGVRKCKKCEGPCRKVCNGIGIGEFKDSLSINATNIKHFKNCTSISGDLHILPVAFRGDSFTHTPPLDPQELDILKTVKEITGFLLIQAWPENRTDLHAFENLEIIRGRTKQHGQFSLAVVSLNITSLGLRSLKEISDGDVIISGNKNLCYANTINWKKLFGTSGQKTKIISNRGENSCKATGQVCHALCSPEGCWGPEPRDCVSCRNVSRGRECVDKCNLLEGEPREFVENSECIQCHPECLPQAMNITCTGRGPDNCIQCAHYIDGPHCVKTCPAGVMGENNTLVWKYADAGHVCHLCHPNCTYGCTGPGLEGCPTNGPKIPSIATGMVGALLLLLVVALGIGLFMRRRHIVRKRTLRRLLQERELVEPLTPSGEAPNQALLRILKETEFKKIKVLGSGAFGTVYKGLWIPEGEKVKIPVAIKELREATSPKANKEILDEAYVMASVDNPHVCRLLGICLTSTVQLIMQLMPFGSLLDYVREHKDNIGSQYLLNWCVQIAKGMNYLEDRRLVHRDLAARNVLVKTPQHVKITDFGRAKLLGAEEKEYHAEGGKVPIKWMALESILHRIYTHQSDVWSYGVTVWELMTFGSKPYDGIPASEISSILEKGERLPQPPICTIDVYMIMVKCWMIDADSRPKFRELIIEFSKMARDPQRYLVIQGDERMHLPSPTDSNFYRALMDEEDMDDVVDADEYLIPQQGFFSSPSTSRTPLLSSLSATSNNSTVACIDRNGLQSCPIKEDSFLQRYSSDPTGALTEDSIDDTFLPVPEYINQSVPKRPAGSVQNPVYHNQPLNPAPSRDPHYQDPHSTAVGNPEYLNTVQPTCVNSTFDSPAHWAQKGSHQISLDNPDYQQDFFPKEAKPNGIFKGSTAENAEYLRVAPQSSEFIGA
Epidermal growth factor receptor (Homo sapiens, UniProt P00533, C797S/L858R/T790M), sequence (P00533 25-1210 T790M/C797S/L858R limits assumed): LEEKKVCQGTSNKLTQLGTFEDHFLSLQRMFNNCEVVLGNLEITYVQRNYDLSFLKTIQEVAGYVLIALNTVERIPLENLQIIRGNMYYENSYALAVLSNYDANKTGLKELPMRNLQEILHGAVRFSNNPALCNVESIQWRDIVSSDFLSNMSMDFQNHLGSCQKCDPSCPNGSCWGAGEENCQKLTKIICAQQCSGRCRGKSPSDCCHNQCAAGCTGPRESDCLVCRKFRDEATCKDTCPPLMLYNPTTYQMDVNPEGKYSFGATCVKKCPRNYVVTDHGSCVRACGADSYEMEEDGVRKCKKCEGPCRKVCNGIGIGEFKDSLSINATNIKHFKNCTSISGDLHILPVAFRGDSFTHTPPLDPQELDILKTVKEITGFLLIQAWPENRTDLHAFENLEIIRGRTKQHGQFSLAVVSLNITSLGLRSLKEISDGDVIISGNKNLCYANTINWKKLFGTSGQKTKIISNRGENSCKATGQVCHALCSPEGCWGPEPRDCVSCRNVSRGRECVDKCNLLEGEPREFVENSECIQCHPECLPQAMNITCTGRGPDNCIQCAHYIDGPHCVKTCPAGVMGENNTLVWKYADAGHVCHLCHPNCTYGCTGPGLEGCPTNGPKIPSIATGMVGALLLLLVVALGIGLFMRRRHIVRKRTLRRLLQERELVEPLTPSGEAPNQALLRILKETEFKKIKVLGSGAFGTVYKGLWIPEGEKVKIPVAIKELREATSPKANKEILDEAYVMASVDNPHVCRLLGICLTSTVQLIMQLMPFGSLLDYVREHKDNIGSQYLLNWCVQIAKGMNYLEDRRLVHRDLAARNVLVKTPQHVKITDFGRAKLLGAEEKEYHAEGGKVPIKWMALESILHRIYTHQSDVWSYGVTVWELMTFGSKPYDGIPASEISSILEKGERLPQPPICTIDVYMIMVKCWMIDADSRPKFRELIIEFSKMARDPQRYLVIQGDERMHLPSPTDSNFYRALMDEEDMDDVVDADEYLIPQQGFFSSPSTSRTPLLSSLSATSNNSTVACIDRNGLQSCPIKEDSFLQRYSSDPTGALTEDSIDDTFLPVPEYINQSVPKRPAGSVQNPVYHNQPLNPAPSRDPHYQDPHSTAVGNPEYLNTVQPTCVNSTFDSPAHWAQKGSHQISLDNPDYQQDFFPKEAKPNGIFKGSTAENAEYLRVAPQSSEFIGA
Epidermal growth factor receptor (Homo sapiens, UniProt P00533, L858R), sequence (P00533 25-1210 L858R limits assumed): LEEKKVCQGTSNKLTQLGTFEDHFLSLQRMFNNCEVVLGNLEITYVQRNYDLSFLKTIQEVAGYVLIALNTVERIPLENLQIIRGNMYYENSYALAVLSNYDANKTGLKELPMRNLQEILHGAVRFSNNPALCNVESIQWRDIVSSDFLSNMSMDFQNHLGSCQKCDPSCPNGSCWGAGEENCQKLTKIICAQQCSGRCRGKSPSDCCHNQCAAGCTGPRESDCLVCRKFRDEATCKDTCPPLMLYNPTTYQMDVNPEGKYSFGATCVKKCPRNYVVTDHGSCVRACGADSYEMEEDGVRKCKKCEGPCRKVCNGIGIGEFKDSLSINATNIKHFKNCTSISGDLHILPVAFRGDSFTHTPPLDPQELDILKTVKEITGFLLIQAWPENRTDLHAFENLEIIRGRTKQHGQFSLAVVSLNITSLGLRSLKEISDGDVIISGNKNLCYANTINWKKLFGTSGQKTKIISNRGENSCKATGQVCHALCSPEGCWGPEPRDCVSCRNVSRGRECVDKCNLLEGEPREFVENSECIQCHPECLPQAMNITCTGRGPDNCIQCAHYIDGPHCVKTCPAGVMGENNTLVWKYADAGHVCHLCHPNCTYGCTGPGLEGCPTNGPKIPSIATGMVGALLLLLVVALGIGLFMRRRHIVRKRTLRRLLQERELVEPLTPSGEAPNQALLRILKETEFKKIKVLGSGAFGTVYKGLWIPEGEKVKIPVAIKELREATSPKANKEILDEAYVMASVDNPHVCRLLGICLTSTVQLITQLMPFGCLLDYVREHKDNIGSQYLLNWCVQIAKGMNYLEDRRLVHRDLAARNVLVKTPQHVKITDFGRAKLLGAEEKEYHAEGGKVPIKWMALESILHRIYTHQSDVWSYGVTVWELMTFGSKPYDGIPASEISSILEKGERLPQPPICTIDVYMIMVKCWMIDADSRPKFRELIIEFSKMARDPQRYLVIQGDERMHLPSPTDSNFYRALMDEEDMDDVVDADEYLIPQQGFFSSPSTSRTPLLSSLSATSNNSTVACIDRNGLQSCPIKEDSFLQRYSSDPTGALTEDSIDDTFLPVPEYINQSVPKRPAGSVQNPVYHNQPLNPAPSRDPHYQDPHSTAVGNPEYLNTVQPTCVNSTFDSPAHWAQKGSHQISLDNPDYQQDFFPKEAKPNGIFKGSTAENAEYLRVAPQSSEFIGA

For `C=CC(=O)Nc1cccc(Nc2cc3c(N4CCCC4)nc(OCc4ccc(F)cc4)nc3cn2)n1`, the solubility [1] was “Insoluble” and the IC50 (HCC827 [2]) was > 10000 nM.

With `C=CC(=O)N[C@@H]1CCN(c2ncnc3cnc(Nc4ccc(OCCOC)cc4OC)cc23)C1` the Activity (HCC827 [3]) was <50% and the IC50 (HCC827 [2]) was > 10000 nM.

With `C=CC(=O)N[C@H]1CCN(c2nc(Nc3ccccc3)nc3cnc(Nc4ccc(N5CCN(C)CC5)cn4)cc23)C1` the solubility [1] was “Soluble”, the IC50 [4] was 3.2 nM and the IC50 [5] was 285 nM. It also gave an IC50 [6] of 1.5 nM, an IC50 (A549) of 640 nM and an IC50 (HCC827 [2]) of 69 nM. It also gave an IC50 (NCI-H1975 [7]) of 850 nM and an IC50 [8] of 26.5 nM.

For `C=CC(=O)N[C@@H]1CCN(c2ncnc3cnc(Nc4ccc(OCCN(C)C)cc4OC)cc23)C1`, the Activity (HCC827 [3]) was <50% and the IC50 (HCC827 [2]) was > 10000 nM.

With `C=CC(=O)Nc1cccc(Nc2cc3c(N4CCCC4)nc(OCC4CCCCC4)nc3cn2)n1` the solubility [1] was “Insoluble” and the IC50 (HCC827 [2]) was > 10000 nM.

With `C=CC(=O)Nc1cccc(Nc2cc3c(N4CCCC4)nc(OCc4ccccc4)nc3cn2)n1` the solubility [1] was “Insoluble” and the IC50 (HCC827 [2]) was > 10000 nM.

In the case of `C=CC(=O)N1CC[C@@H](Nc2nc(Nc3ccccc3)nc3cnc(Nc4ccc(N5CCN(C)CC5)cn4)cc23)C1`, the solubility [1] is reported as “Soluble”, the IC50 [4] is reported as 4.6 nM and the IC50 [5] is reported as > 500 nM. For the same molecule, the IC50 [6] was 3.3 nM, the IC50 (A549) was 650 nM and the IC50 (HCC827 [2]) was 170 nM. For the same molecule, the IC50 (NCI-H1975 [7]) was 440 nM, the inhibition [9] was < 50% and the IC50 [8] was 106 nM.

In the case of `C=CC(=O)N[C@@H]1CCN(c2ncnc3cnc(Nc4ccc(N5CCN(C)CC5)cc4OC)cc23)C1`, the Activity (HCC827 [3]) is reported as <50% and the IC50 (HCC827 [2]) is reported as > 10000 nM.

Molecule `C=CC(=O)Nc1cc(Nc2nccc(-c3cn(C)c4ccccc34)n2)c(OC)cc1N(C)CCN(C)C` [OSIMERTINIB] has an Activity (HCC827 [10]) of 68.1%, an Activity (HCC827 [11]) of 8.28% and an IC50 (A549) of 530 nM. The IC50 (HCC827 [2]) was 27 nM and the IC50 (NCI-H1975 [7]) was […].

With `C=CC(=O)Nc1cccc(Nc2cc3c(N4CCCC4)nc(OC4CCOCC4)nc3cn2)n1` the solubility [1] was “Insoluble” and the IC50 (HCC827 [2]) was 2740 nM.

For `C=CC(=O)Nc1cccc(Nc2cc3c(N4CCCC4)nc(Nc4ccccc4)nc3cn2)n1`, the solubility [1] was “Insoluble”, the Activity (HCC827 [3]) was <50% and the IC50 (HCC827 [2]) was > 10000 nM.

With `C=CC(=O)N1CC[C@H](Nc2nc(Nc3ccccc3)nc3cnc(Nc4ccc(N5CCN(C)CC5)cn4)cc23)C1` the solubility [1] was “Soluble”, the IC50 [4] was 10.8 nM and the IC50 [5] was > 500 nM. For the same molecule, the IC50 [6] was 9.9 nM, the IC50 (A549) was 1670 nM and the IC50 (HCC827 [2]) was 270 nM. The IC50 (NCI-H1975 [7]) was 860 nM, the inhibition [9] was < 50% and the IC50 [8] was 238 nM.

For `C=CC(=O)N[C@@H]1CCN(c2nc(Nc3ccccc3)nc3cnc(Nc4ccc(N5CCN(C)CC5)cn4)cc23)C1`, the solubility [1] was “Soluble”, the IC50 [4] was 4.7 nM and the IC50 [6] was 2.7 nM. It also gave an IC50 (A549) of 1190 nM, an IC50 (HCC827 [2]) of 20 nM and an IC50 (NCI-H1975 [7]) of 1440 nM. It also gave an IC50 [8] of 36.6 nM.

For `C=CC(=O)N[C@@H]1CCN(c2ncnc3cnc(Nc4ccc(N5CCN(C)CC5)cn4)cc23)C1`, the Activity (NCI-H1975 [12]) was <50%, the IC50 (HCC827 [2]) was 3520 nM and the IC50 (NCI-H1975 [7]) was > 10000 nM.

In the case of `C=CC(=O)Nc1cccc(Nc2cc3c(N4CCCC4)nc(OCC4CCOCC4)nc3cn2)n1`, the solubility [1] is reported as “Insoluble” and the IC50 (HCC827 [2]) is reported as 8700 nM.

With `C=CC(=O)N[C@H]1CCCN(c2nc(Nc3ccccc3)nc3cnc(Nc4ccc(N5CCN(C)CC5)cn4)cc23)C1` the solubility [1] was “Soluble”, the IC50 [4] was 14.2 nM and the IC50 [5] was > 500 nM. It also gave an IC50 [6] of 12 nM, an IC50 (A549) of 810 nM and an IC50 (HCC827 [2]) of 73 nM. For the same molecule, the IC50 (NCI-H1975 [7]) was 1400 nM, the inhibition [9] was < 50% and the IC50 [8] was 361 nM.

For `C=CC(=O)Nc1cccc(Nc2cc3c(N4CCCC4)nc(Nc4cccc(F)c4)nc3cn2)n1`, the solubility [1] was “Insoluble”, the Activity (HCC827 [3]) was <50% and the IC50 (HCC827 [2]) was > 10000 nM.

For `C=CC(=O)N[C@@H]1CCCN(c2nc(Nc3ccccc3)nc3cnc(Nc4ccc(N5CCN(C)CC5)cn4)cc23)C1`, the solubility [1] was “Soluble”, the IC50 [4] was 6.5 nM and the IC50 [5] was > 500 nM. The IC50 [6] was 5.4 nM, the IC50 (A549) was 810 nM and the IC50 (HCC827 [2]) was 54 nM. The IC50 (NCI-H1975 [7]) was 1750 nM, the inhibition [9] was < 50% and the IC50 [8] was 164 nM.
